Hits are enriched below; roughly 2.9% of the tested compounds scored in any of these assays.
Vif inh: inhibitors of HIV Vif; HEK293T cells, Vif self-association by quenched fluorescence, imaging, 24 h; inhibition, % at 7.49 µM; actives 0.35% (n = 340,000); AID 602346; in the data active means inhibition above about 50%, passing the limit was not always enough
rRNA inh HTS: inhibits bacterial ribosomal RNA function over humanized ribosomes; E. coli WT GFP vs humanized-ribosome RFP mutants, fluorescence, 24 h; active compounds read low; DMSO median 0, no signal -100; GFP signal change (wild-type ribosome), % (no concentration beside the values); actives 1.6% (n = 350,000); AID 720706;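 active means significant combined selectivity score with lowered wild-type GFP, culture density cut under 30%, mutant RFP and density less affected; inactive means any of these conditions unmet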
FGF22 binding: binders of recombinant human FGF22 by thermal shift; Q9HCT0; SYPRO orange fluorescence; percent of sucrose octasulfate shift, DMSO zero; activity (Tm shift, normalised), % at 9.99 µM; actives 1.5% (n = 340,000);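 active means mean Tm shift, scaled 0 neutral to 100 positive control, at about 1.3% or above, every replicate too, limit read from the data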
Target sequence (Q9HCT0 whole entry, looked up): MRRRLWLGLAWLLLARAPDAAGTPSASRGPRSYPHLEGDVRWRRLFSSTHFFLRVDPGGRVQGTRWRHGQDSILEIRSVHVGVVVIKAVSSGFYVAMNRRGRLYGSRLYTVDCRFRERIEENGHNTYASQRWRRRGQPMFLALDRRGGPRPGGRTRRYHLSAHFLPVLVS
PglD DTNB: blocks C. jejuni PglD acetyltransferase activity | inhibition, % at 12.5 µM | actives 0.098% (n = 360,000) | purified PglD enzyme, DTNB colorimetric CoA detection; in the data active means inhibition above about 16%, passing the limit was not always enough
Cneo AK release: causes C. neoformans cell lysis. AID 651654. lysis activity, % at 15 µM. adenylate kinase release luminescence, 4 h; normalised: neutral wells 0, clomiphene wells 100. actives 0.2% (n = 360,000);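 active means mean lysis activity across replicates of at least 80%, whatever share of replicates individually reach that level; inactive means mean lysis activity below 80%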
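Assay system: Cryptococcus neoformans yeast cells / Dosing: single-point compound dose / Timing: 4 h at 37 °C static, read 1 h later / Measured by: luminescence of released adenylate kinase using an AK detection reagent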
PGC1a acetyl inh: modulators of PGC1a acetylation; inhibition, % at 15.6 µM; actives 0.17% (n = 350,000); U2OS PGC1a acetylation, AlphaScreen anti-acetyl-lysine; with virally co-expressed GCN5 acetyltransferase;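 active means every replicate shows inhibition of at least 40%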;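 further: 0% = neutral control wells and 100% = positive control wells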
Numbers without * were called inactive; ? = inconclusive; / = no result given.

SMILES	Vif inh	rRNA inh HTS	FGF22 binding	PglD DTNB	Cneo AK release	PGC1a acetyl inh
Cc1ccc(NC(=S)Nc2ccc(OC(F)F)c(Cl)c2)cc1F	-2	-60	43*	/	/	/
CCC(CC)=NNc1ccc([N+](=O)[O-])cc1[N+](=O)[O-]	-2	24	43*	/	/	/
C[C@H](CO)N1C[C@H](C)[C@@H](CN(C)Cc2ccc(Oc3ccccc3)cc2)Oc2ccc(NC(=O)CCC(F)(F)F)cc2CC1=O	/	-5	-1	-2	0	-5
CCOC(=O)CSc1nc2cc(S(=O)(=O)N3CCOCC3)ccc2n1CC	2	-5	/	-1	3	2
Cc1ccc(-c2cnc3c(c2)C(=O)N([C@@H](C)CO)C[C@@H](C)[C@H](CN(C)CC2CCCCC2)O3)cc1	/	1	0	-2	-2	-14
Cc1ccc(-c2ccc3c(c2)O[C@@H](CN(C)Cc2ccc(F)cc2)[C@@H](C)CN([C@H](C)CO)S3(=O)=O)cc1	/	-4	-1	-2	83*	-22
CN(C)CC(=O)Nc1ccc2c(c1)[C@@H]1C[C@H](CC(=O)NCc3cc(F)ccc3F)O[C@@H](CO)[C@@H]1O2	/	1	0	1	49	5
CC(=O)Nc1cccc2c1O[C@H](CN(C)S(C)(=O)=O)[C@H](C)CN(C)C2=O	/	-3	/	/	/	/
C[C@H]1CN([C@@H](C)CO)S(=O)(=O)c2ccc(/C=C/c3ccccc3)cc2O[C@@H]1CN(C)C(=O)c1ccc2c(c1)OCO2	/	-5	1.9*	2	-5	-9
Cc1ccc(-n2nnc3c(=O)n(CC(=O)OCc4ccccc4)cnc32)cc1	75*	3	0	-5	1	/
COC(=O)c1c(NC(C)=O)sc(C(=O)Nc2ccccc2)c1C	14	/	43	-2	0	/
CN1CCN(C(=O)C[C@@H]2CC[C@H]3[C@@H](COC[C@H](O)CN3C(=O)Cc3ccccc3)O2)CC1	/	3	0	-45	94*	3
Oc1ccc(/C=N/Nc2ccc3ccccc3c2)c(O)c1	-2	-32*	0	1	1	-1
C/C(N)=C(/C#N)C(=O)CSc1nnc(C)n1-c1ccccc1	14	-1	43*	/	/	/
CN(Cc1ccccc1)C(=O)C1CCN(S(=O)(=O)c2ccc3nc4c(c(C(=O)O)c3c2)CCCC4)CC1	69*	5	-1	-3	0	14
COc1ccc(S(=O)(=O)N(C)C[C@@H]2Oc3ccc(NS(=O)(=O)c4ccccc4)cc3C(=O)N([C@H](C)CO)C[C@@H]2C)cc1	/	-4	0	-3	-5	2
C[C@@H]1CN([C@H](C)CO)C(=O)c2cccc(NS(C)(=O)=O)c2O[C@@H]1CN(C)CC1CC1	/	3	0	6	-7	1
CCOC(=O)c1ccc(NC(=O)Nc2ccc(F)cc2)cc1	-5	/	/	-2	-3	?
CCOC(=O)N1CCN(C(=O)c2cc3c(-c4cccc(OC)c4)nn(C)c3s2)CC1	-1	-29*	0	-5	0	/
CCOC(=O)/C=C/C(=O)Nc1cc(S(=O)(=O)Nc2ccc(OC)cc2)ccc1N1CCOCC1	100*	3	0	-1	-1	/
COC(=O)C1=CN(c2ccc(OC)cc2)C(N)=C(C#N)C1c1ccc(OC)cc1 (configuration not stated)	/	-27	0	/	/	/
CC(Cc1ccccc1)NC(=O)CC(c1ccccc1)c1ccccc1O (configuration not stated)	-2	-39	0	-6	0	-13
COc1ccc(C(=O)N/C(=C\c2cc(OC)c(OC)cc2[N+](=O)[O-])C(=O)NCC(=O)O)cc1	-9	1	43*	/	/	-1
C[C@@H]1CN([C@@H](C)CO)C(=O)c2cc(NC(=O)Nc3ccc(F)cc3)ccc2O[C@H]1CN(C)S(=O)(=O)c1ccccc1	/	-5	0	-3	2	3
C=C1C(=O)[C@]23C[C@H]1CCC2[C@@]1(C)C(C[C@@H]3O)[C@](C)(C(=O)OC)CC[C@@H]1O (some centres not stated)	/	12	/	5	-2	92*
SMILES	Vif inh	rRNA inh HTS	FGF22 binding	PglD DTNB	Cneo AK release	PGC1a acetyl inh
C[C@@H]1CN([C@H](C)CO)C(=O)c2c(c3ccccc3n2C)-c2ccccc2CO[C@@H]1CN(C)Cc1ccc(C(F)(F)F)cc1	/	2	1.4*	/	/	-12
Cc1ccc(C(=O)Nc2cccc(C(O)c3ccccc3)c2)cc1 (configuration not stated)	1	-33*	0	/	/	/
CCN1C(=O)C(C)C=C(C)C=C1C (configuration not stated)	/	8	44*	4	1	11
Cn1nc(-c2ccccc2)c(N2CCCCC2)cc1=O	5	-42*	0	/	/	-13
CNC[C@@H]1Oc2cc(C3=CCCC3)ccc2S(=O)(=O)N([C@@H](C)CO)C[C@H]1C	/	3	/	/	/	9
O=[N+]([O-])c1ccccc1-c1ccc(CN2CCN(c3ccccc3)CC2)o1	-3	-36*	0	9	0	/
COc1cccc(C(=O)NCC2(c3ccc(OC)c(OC)c3)CCCC2)c1	?	3	0	4	-1	-19
O=C(c1cccnc1)N1CCN(C/C=C/c2ccccc2)CC1	-3	7	43*	/	/	20
C[C@@H]1CN([C@@H](C)CO)C(=O)Cc2cc(NC(=O)NC3CCCCC3)ccc2O[C@H]1CN(C)S(=O)(=O)c1ccc(F)cc1	/	-3	0	5	0	7
N#Cc1ccc(NC(=O)COC(=O)c2cccc(S(=O)(=O)N3CCCC3)c2)cc1	-5	-8	43*	-1	2	1
N#C/C(=C\c1ccc(O)c(O)c1)C(=O)N1CCc2ccccc21	0	/	0	-6	0	-13
COc1ccccc1C#Cc1ccc2c(c1)O[C@H](CN(C)C(C)=O)[C@@H](C)CN([C@H](C)CO)S2(=O)=O	/	-7	0	-5	-12	-1
O=C(NCC[C@H]1CC[C@@H](NC(=O)C2CCCC2)[C@H](CO)O1)Nc1ccc(Cl)cc1	/	-25	0	4	-1	-3
COc1ccccc1C(=O)C1CCCN(C(=O)CCC(=O)c2ccccc2)C1 (configuration not stated)	5	-28*	0	/	/	-1
C=C(C)CSc1cc(C)nc2c(-c3ccccc3)c(C)nn12	2	-49*	0	-1	-4	4
Cc1ccccc1S(=O)(=O)N(C)C[C@H]1OCc2ccccc2-c2ccccc2C(=O)N([C@@H](C)CO)C[C@@H]1C	/	12	/	/	/	/
CCCc1c(C(=O)N/N=C(\C)c2ccc3c(c2)OCO3)nnn1-c1nonc1N	10	2	0	0	-1	3
COCCNC(=O)C[C@@H]1CC[C@H]2[C@@H](COC[C@H](O)CN2Cc2cccc(-c3ccncc3)c2)O1	/	3	-1	4	109*	-1
COc1ccc(S(=O)(=O)Nc2ccc3c(c2)C(=O)N([C@@H](C)CO)C[C@@H](C)[C@H](CN(C)Cc2ccc(C(F)(F)F)cc2)O3)cc1	/	-1	-1	0	5	/
C/C=C/c1ccc([C@H]2[C@@H](CO)N(S(C)(=O)=O)[C@@H]2CN(CC)C(=O)CC)cc1	/	0	0	-1	-1	-3
O=c1cc(CO)oc(CN2CCCC2)c1O	-1	/	/	2	3	13
O=C(Nc1c2c(nc3ccccc13)CCCC2)c1ccccc1Cl	-4	-9	44*	/	0	-11
NC(=O)c1ccc(NC(=O)COC(=O)CCC(=O)c2ccc(Cl)cc2)cc1	-4	/	43*	/	/	/
C[C@H](CO)N1C[C@H](C)[C@H](CN(C)Cc2ccc(-c3ccccc3)cc2)Oc2ccc(N(C)C)cc2C1=O	/	-3	0	-1	2	-4
O=C(Nc1ccc2c(c1)OCCO2)c1cc(-c2ccccn2)nc2ccc(Br)cc12	-7	19	44*	-2	-3	-6
CCCC#Cc1ccc([C@@H]2[C@@H](CO)N3C(=O)CN(C(=O)c4ccc(F)cc4)C[C@H]23)cc1	/	12	/	/	/	-12
